Legend:
[1] = Dissociation constant, pKa of the compound; type: physicochemical
[2] = Cmax in Sprague-Dawley rat at 30 mg/kg, po QD measured on day 4; type: ADME, organism-based; parameters: dose 30 mg/kg, route oral; settings: in vivo
How it was run: (§1)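 Male CD rats (226−325 g), n = 3, given the compound once daily by oral gavage for 4 days. Vehicle was 1% (w/v) methylcellulose aq suspension at 3−6 mg/mL, dosed at 5 mL/kg (target 15−30 mg/kg). Tail vein blood was taken on days 1 and 4 up to 24 h postdose. Blood was diluted 1:1 with water, extracted by acetonitrile protein precipitation and analysed by LC−MS/MS against calibration standards in diluted blood.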

[3] = Cmax in Sprague-Dawley rat at 30 mg/kg, po QD measured on day 1; type: ADME, organism-based; parameters: dose 30 mg/kg, route oral; settings: in vivo; how it was run: as §1
CYP1A2 [4] = assay: Induction of CYP1A2 mRNA expression in Sprague-Dawley rat hepatic microsomes at 30 mg/kg, po QD for 4 days relative to control; type: ADME, organism-based, Liver; settings: read-out: FC
[5] = Lipophilicity, log D of the compound at pH 7.4; type: physicochemical; settings: buffer
CYP1A1 [6] = assay: Induction of CYP1A1 mRNA expression in Sprague-Dawley rat hepatic microsomes at 30 mg/kg, po QD for 4 days relative to control; type: ADME, organism-based, Liver; settings: read-out: FC
How it was run: (§2)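 Male CD rats (226–325 g, n = 3) were dosed by oral gavage once daily for 4 days as a 1% w/v aqueous methylcellulose suspension (3–6 mg/mL, 5 mL/kg). At the end of the study, a left lateral liver lobe section was placed in RNALater and homogenised in TRIzol. RNA was purified, DNase-treated and converted to cDNA, and Cyp1a1 was read on low-density TaqMan arrays.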

[7] = AUC in Sprague-Dawley rat at 30 mg/kg, po QD measured on day 4; type: ADME, organism-based; settings: in vivo; how it was run: as §1
Rattus norvegicus [8] = assay: Dose normalized AUC in Sprague-Dawley rat at 30 mg/kg, po QD measured on day 1; type: ADME, organism-based; settings: in vivo; how it was run: as §1
[9] = AUC in Sprague-Dawley rat at 30 mg/kg, po QD measured on day 1; type: ADME, organism-based; settings: in vivo; how it was run: as §1
Rattus norvegicus [10] = assay: Dose normalized AUC in Sprague-Dawley rat at 30 mg/kg, po QD measured on day 4; type: ADME, organism-based; settings: in vivo; how it was run: as §1
Rattus norvegicus [11] = assay: Dose normalized AUC in Sprague-Dawley rat at 24 mg/kg, po QD measured on day 4; type: ADME, organism-based; settings: in vivo; how it was run: as §1
[12] = AUC in Sprague-Dawley rat at 24 mg/kg, po QD measured on day 1; type: ADME, organism-based; settings: in vivo; how it was run: as §1
[13] = Cmax in Sprague-Dawley rat at 24 mg/kg, po QD measured on day 1; type: ADME, organism-based; parameters: dose 24 mg/kg, route oral; settings: in vivo; how it was run: as §1
[14] = Cmax in Sprague-Dawley rat at 24 mg/kg, po QD measured on day 4; type: ADME, organism-based; parameters: dose 24 mg/kg, route oral; settings: in vivo; how it was run: as §1
CYP1A1 [15] = assay: Induction of CYP1A1 mRNA expression in Sprague-Dawley rat hepatic microsomes at 24 mg/kg, po QD for 4 days relative to control; type: ADME, organism-based, Liver; settings: read-out: FC; how it was run: as §2
CYP1A2 [16] = assay: Induction of CYP1A2 mRNA expression in Sprague-Dawley rat hepatic microsomes at 24 mg/kg, po QD for 4 days relative to control; type: ADME, organism-based, Liver; settings: read-out: FC
Rattus norvegicus [17] = assay: Dose normalized AUC in Sprague-Dawley rat at 24 mg/kg, po QD measured on day 1; type: ADME, organism-based; settings: in vivo; how it was run: as §1
[18] = AUC in Sprague-Dawley rat at 24 mg/kg, po QD measured on day 4; type: ADME, organism-based; settings: in vivo; how it was run: as §1
[19] = Cmax in Sprague-Dawley rat at 15 mg/kg, po QD measured on day 4; type: ADME, organism-based; parameters: dose 15 mg/kg, route oral; settings: in vivo; how it was run: as §1
CYP1A1 [20] = assay: Induction of CYP1A1 mRNA expression in Sprague-Dawley rat hepatic microsomes at 15 mg/kg, po QD for 4 days relative to control; type: ADME, organism-based, Liver; settings: read-out: FC; how it was run: as §2
[21] = AUC in Sprague-Dawley rat at 15 mg/kg, po QD measured on day 4; type: ADME, organism-based; settings: in vivo; how it was run: as §1
Rattus norvegicus [22] = assay: Dose normalized AUC in Sprague-Dawley rat at 15 mg/kg, po QD measured on day 4; type: ADME, organism-based; settings: in vivo; how it was run: as §1
Rattus norvegicus [23] = assay: Dose normalized AUC in Sprague-Dawley rat at 15 mg/kg, po QD measured on day 1; type: ADME, organism-based; settings: in vivo; how it was run: as §1
[24] = AUC in Sprague-Dawley rat at 15 mg/kg, po QD measured on day 1; type: ADME, organism-based; settings: in vivo; how it was run: as §1
CYP1A2 [25] = assay: Induction of CYP1A2 mRNA expression in Sprague-Dawley rat hepatic microsomes at 15 mg/kg, po QD for 4 days relative to control; type: ADME, organism-based, Liver; settings: read-out: FC
[26] = Cmax in Sprague-Dawley rat at 15 mg/kg, po QD measured on day 1; type: ADME, organism-based; parameters: dose 15 mg/kg, route oral; settings: in vivo; how it was run: as §1
[27] = Oral bioavailability in CD rat at 3 mg/kg; type: ADME, organism-based; settings: in vivo
How it was run: (§3)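 Male CD rats cannulated in the femoral and jugular veins, n = 3, crossover design. Day 1: 1 h iv infusion at 1 mg/kg (0.2 mg/mL in ≤5% DMSO/≥95% 10% Kleptose in saline, 5 mL/kg/h). Day 2: oral gavage at 3 mg/kg (0.6 mg/mL in 1% methylcellulose, 5 mL/kg). Blood assayed by LC–MS/MS after acetonitrile precipitation.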

Rattus norvegicus [28] = assay: Dose normalized AUC in Sprague-Dawley rat at 25 mg/kg, po QD measured on day 4; type: ADME, organism-based; settings: in vivo; how it was run: as §1
CYP1A2 [29] = assay: Induction of CYP1A2 mRNA expression in Sprague-Dawley rat hepatic microsomes at 25 mg/kg, po QD for 4 days relative to control; type: ADME, organism-based, Liver; settings: read-out: FC
Rattus norvegicus [30] = assay: Dose normalized AUC in Sprague-Dawley rat at 25 mg/kg, po QD measured on day 1; type: ADME, organism-based; settings: in vivo; how it was run: as §1
[31] = Half life in CD rat at 1 mg/kg, iv; type: ADME, organism-based; settings: in vivo
How it was run: (§4)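 Male CD rats carried femoral vein (dosing) and jugular vein (sampling) cannulae and recovered at least 2 days. They received a 1 h iv infusion at 5 mL kg−1 h−1, target 1 mg/kg, at 0.2 mg/mL in DMSO/10% Kleptose in saline (≤5%:≥95%). pH was adjusted to 8.0 if needed and the solution filtered. Definitive studies used n = 3 in crossover; others used single animals.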

[32] = Cmax in Sprague-Dawley rat at 25 mg/kg, po QD measured on day 1; type: ADME, organism-based; parameters: dose 25 mg/kg, route oral; settings: in vivo; how it was run: as §1
[33] = AUC in Sprague-Dawley rat at 25 mg/kg, po QD measured on day 4; type: ADME, organism-based; settings: in vivo; how it was run: as §1
[34] = Volume of distribution at steady state in CD rat at 1 mg/kg, iv; type: ADME, organism-based; settings: in vivo, read-out: Vdss; how it was run: as §3
[35] = AUC in Sprague-Dawley rat at 25 mg/kg, po QD measured on day 1; type: ADME, organism-based; settings: in vivo; how it was run: as §1
[36] = Cmax in Sprague-Dawley rat at 25 mg/kg, po QD measured on day 4; type: ADME, organism-based; parameters: dose 25 mg/kg, route oral; settings: in vivo; how it was run: as §1
CYP1A1 [37] = assay: Induction of CYP1A1 mRNA expression in Sprague-Dawley rat hepatic microsomes at 25 mg/kg, po QD for 4 days relative to control; type: ADME, organism-based, Liver; settings: read-out: FC; how it was run: as §2
[38] = Blood clearance in CD rat at 1 mg/kg, iv; type: ADME, organism-based; how it was run: as §4

Row | pKa [1] | Cmax [2] [ng/mL] | Cmax [3] [ng/mL] | fold induction at 96 h (CYP1A2 [4]) | logD [5] | fold induction at 96 h (CYP1A1 [6]) | AUC [7] [ng·h/mL] | AUC/dose (Rattus norvegicus [8]) [kg·min/L] | AUC [9] [ng·h/mL] | AUC/dose (Rattus norvegicus [10]) [kg·min/L] | Cmax [19] [ng/mL] | fold induction at 96 h (CYP1A1 [20]) | AUC [21] [ng·h/mL] | AUC/dose (Rattus norvegicus [22]) [kg·min/L] | AUC/dose (Rattus norvegicus [23]) [kg·min/L] | AUC [24] [ng·h/mL] | fold induction at 96 h (CYP1A2 [25]) | Cmax [26] [ng/mL] | SMILES | other results
1 | – | 790 | 440 | 1.5 | 2.76 | 1.4 | 7640 | 9 | 4420 | 16 | – | – | – | – | – | – | – | – | Cc1c(-c2noc(-c3ccc(OC(C)C)c(C#N)c3)n2)ccc2c1CCN(C(CO)CO)C2 | –
2 | 8.2 | – | – | – | 2.64 | – | – | – | – | – | 670 | 275 | 11500 | 46 | 36 | 9100 | 1.9 | 550 | Cc1c(-c2noc(-c3ccc(OC(C)C)c(C#N)c3)n2)ccc2c1CCN(C(CO)CO)CC2 | –

Continued, molecule first:

Row | SMILES | pKa [1] | Cmax [2] [ng/mL] | Cmax [3] [ng/mL] | fold induction at 96 h (CYP1A2 [4]) | logD [5] | fold induction at 96 h (CYP1A1 [6]) | AUC [7] [ng·h/mL] | AUC/dose (Rattus norvegicus [8]) [kg·min/L] | AUC [9] [ng·h/mL] | AUC/dose (Rattus norvegicus [10]) [kg·min/L] | Cmax [19] [ng/mL] | fold induction at 96 h (CYP1A1 [20]) | AUC [21] [ng·h/mL] | AUC/dose (Rattus norvegicus [22]) [kg·min/L] | AUC/dose (Rattus norvegicus [23]) [kg·min/L] | AUC [24] [ng·h/mL] | fold induction at 96 h (CYP1A2 [25]) | Cmax [26] [ng/mL] | other results
3 | Cc1c(-c2noc(-c3ccc(OC(C)C)c(C#N)c3)n2)ccc2c1CCN(C[C@H](O)CO)C2 | 7.7 | 500 | 770 | 10 | 2.7 | 64 | 3600 | 9 | 4440 | 9 | – | – | – | – | – | – | – | – | –
4 | Cc1c(-c2noc(-c3cnc(NC(C)C)c(C#N)c3)n2)ccc2c1CCN(C(CO)CO)CC2 | 8.3 | – | – | – | 2.44 | – | – | – | – | – | – | – | – | – | – | – | – | – | AUC/dose (Rattus norvegicus [11]): 63 kg·min/L; AUC [12]: 17000 ng·h/mL; Cmax [13]: 1140 ng/mL; Cmax [14]: 1350 ng/mL; fold induction at 96 h (CYP1A1 [15]): 81; fold induction at 96 h (CYP1A2 [16]): 2; AUC/dose (Rattus norvegicus [17]): 43 kg·min/L; AUC [18]: 24900 ng·h/mL
5 | CC(C)Oc1ccc(-c2nc(-c3cccc4c3CCN(C(CO)CO)C4)no2)cc1C#N | 7.3 | – | – | – | 2.58 | – | – | – | – | – | 940 | 1.6 | 13900 | 56 | 48 | 12100 | 2 | 900 | –
6 | Cc1c(-c2noc(-c3ccc(OC(C)C)c(C#N)c3)n2)ccc2c1OCCN(C(CO)CO)C2 | 6.3 | – | – | – | 2.86 | – | – | – | – | – | – | – | – | – | – | – | – | – | bioavailability [27]: 69%; AUC/dose (Rattus norvegicus [28]): 30 kg·min/L; fold induction at 96 h (CYP1A2 [29]): 2; AUC/dose (Rattus norvegicus [30]): 22 kg·min/L; half-life [31]: 1 h; Cmax [32]: 870 ng/mL; AUC [33]: 12600 ng·h/mL; Vd [34]: 4 L/kg; AUC [35]: 8840 ng·h/mL; Cmax [36]: 1140 ng/mL; fold induction at 96 h (CYP1A1 [37]): 40; clearance [38]: 54 mL/min/kg
